Tests used:
[1] = AUClast in Beagle dog at 3 mg/kg, po administered via gavage by LC-MS/MS analysis; type: ADME, organism-based, Canis lupus familiaris; parameters: time 0 - last, route oral, dose 3 mg/kg; settings: in vivo
Outline: (§1)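 Male beagle dogs (7–10 kg), fasted overnight and fed 4 h postdose, received the bis-hydrochloride salt at 3 mpk by oral gavage. Plasma concentrations by LC-MS/MS; Cmax and AUClast from the oral dose.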

[2] = Half life in Beagle dog at 0.3 mg/kg, iv by LC-MS/MS analysis; type: ADME, organism-based, Canis lupus familiaris; settings: in vivo; for t1/2: 0.3 mg/kg
Outline: (§2)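 Bis-hydrochloride salt given to male Sprague-Dawley rats (200–300 g) or male beagle dogs (7–10 kg), fasted overnight and fed 4 h postdose. IV dose 0.3 mg/kg (rat dorsal foot vein, dog cephalic vein) or PO gavage 3 mg/kg.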

[3] = Oral bioavailability in Beagle dog at 3 mg/kg administered via gavage by LC-MS/MS analysis; type: ADME, organism-based, Canis lupus familiaris; settings: in vivo; outline: as §2
[4] = Oral bioavailability in Sprague-Dawley rat at 3 mg/kg administered via gavage by LC-MS/MS analysis; type: ADME, organism-based; settings: in vivo; outline: as §2
[5] = AUClast in Sprague-Dawley rat at 3 mg/kg, po administered via gavage by LC-MS/MS analysis; type: ADME, organism-based; parameters: route oral, time 0 - last, dose 3 mg/kg; settings: in vivo
Outline: (§3)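 Male Sprague-Dawley rats (200–300 g), fasted overnight and fed 4 h postdose, given the bis-hydrochloride salt at 3 mpk by oral gavage. Tail-vein blood into K2EDTA taken predose and at 0.083–24 h (0.083, 0.25, 0.5, 1, 2, 4, 8, 24 h). Plasma analysed by LC-MS/MS; Cmax and AUClast derived from the oral dose.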

[6] = Cmax in Beagle dog at 3 mg/kg, po administered via gavage by LC-MS/MS analysis; type: ADME, organism-based, Canis lupus familiaris; parameters: route oral, dose 3 mg/kg; settings: in vivo; outline: as §1
[7] = Volume of distribution at steady state in Sprague-Dawley rat at 0.3 mg/kg, iv by LC-MS/MS analysis; type: ADME, organism-based; settings: in vivo; outline: as §2
[8] = Volume of distribution at steady state in Beagle dog at 0.3 mg/kg, iv by LC-MS/MS analysis; type: ADME, organism-based, Canis lupus familiaris; settings: in vivo; for Vdss: 0.3 mg/kg; outline: as §2
[9] = Cmax in Sprague-Dawley rat at 3 mg/kg, po administered via gavage by LC-MS/MS analysis; type: ADME, organism-based; parameters: route oral, dose 3 mg/kg; settings: in vivo; outline: as §3
[10] = Half life in Sprague-Dawley rat at 0.3 mg/kg, iv by LC-MS/MS analysis; type: ADME, organism-based; settings: in vivo; outline: as §2
[11] = Permeability across basolateral to apical side in human Caco-2 cells at 10 uM measured after 90 mins by LC-MS/MS analysis; type: ADME, cell-based
Outline: (§4)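 Caco-2 monolayers grown 21–28 days on polycarbonate filter inserts, with TEER and Lucifer Yellow checked before and after. Compound at 10 μM in HBSS with 25 mM HEPES, pH 7.4. Run A→B and B→A at 37 °C for 90 min. Receiver and donor samples quantified by LC-MS/MS.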

[12] = Intrinsic clearance in dog hepatocytes […] at 2 uM measured after 15 to 120 mins by LC-MS analysis; type: ADME, cell-based, Canis lupus familiaris, Hepatocyte; settings: time 15-120 min
Outline: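 Hepatocytes at 2×10^6 viable cells/mL, mixed with an equal volume of 2 μM compound in KHB buffer. Incubated at 37 °C and quenched with ACN at 0, 15, 30, 60 and 120 min. Analysed by LC/MS, with percent remaining from peak area ratio to internal standard against 0 min. Half-life from a single-phase exponential fit.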

[13] = Permeability across apical to basolateral side in human Caco-2 cells at 10 uM measured after 90 mins by LC-MS/MS analysis; type: ADME, cell-based; outline: as §4
[14] = rat, microsomes, 0.75 h, 1 µM
[15] = Free plasma concentration in NSG mouse xenografted with human H460 cells at 10 mg/kg, po administered as single dose via gavage measured after 24 hrs by LC-MS analysis; type: ADME, organism-based; settings: in vivo
[16] = Cmax in CD-1 mouse at 10 mg/kg, po administered via gavage by LC-MS/MS analysis; type: ADME, organism-based; parameters: route oral, dose 10 mg/kg; settings: in vivo
Outline: (§5)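 Female CD-1 mice (20–30 g), food and water ad libitum, given the bis-hydrochloride salt at 10 mpk by oral gavage. Plasma quantified by LC-MS/MS; Cmax and AUClast from the oral dose.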

[17] = AUClast in cynomolgus monkey at 3 mg/kg, po administered via gavage by LC-MS/MS analysis; type: ADME, organism-based, Macaca fascicularis; parameters: route oral, time 0 - last, dose 3 mg/kg; settings: in vivo
Outline: (§6)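 Male cynomolgus monkeys (3–5 kg), fasted overnight and fed 4 h postdose, dosed with the bis-hydrochloride salt at 3 mpk by nasal gavage. Blood from saphenous or cephalic vein into K2EDTA at predose and 0.083–24 h (0.083, 0.25, 0.5, 1, 2, 4, 8, 24 h). Plasma quantified by LC-MS/MS; Cmax and AUClast from the oral dose.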

[18] = Oral bioavailability in cynomolgus monkey at 3 mg/kg administered via gavage by LC-MS/MS analysis; type: ADME, organism-based, Macaca fascicularis; settings: in vivo
Outline: (§7)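 Bis-hydrochloride salt dosed 0.3 mg/kg IV and 3 mg/kg PO (mouse: 3 mg/kg IV, 10 mg/kg PO); female CD-1 mice, male beagle dogs, male cynomolgus monkeys; monkeys and dogs fasted overnight and fed 4 h postdose. IV via tail (mouse) or cephalic vein; PO by oral (mouse) or nasal (monkey) gavage. K2EDTA plasma sampled predose to 24 h; LC-MS/MS. CL, Vdss, t1/2 from IV; F% from oral dose.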

[19] = Half life in CD-1 mouse at 3 mg/kg, iv by LC-MS/MS analysis; type: ADME, organism-based; settings: in vivo; outline: as §7
[20] = Oral bioavailability in CD-1 mouse at 10 mg/kg administered via gavage by LC-MS/MS analysis; type: ADME, organism-based; settings: in vivo; outline: as §7
[21] = Free plasma concentration in NSG mouse xenografted with human H460 cells at 50 mg/kg, po administered as single dose via gavage measured after 8 hrs by LC-MS analysis; type: ADME, organism-based; settings: in vivo
Outline: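 Female NSG mice, 6–10 weeks old, bearing H460 tumours (5×10^5 cells with matrigel 1:1) of 300–400 mm³. Given a single oral gavage dose of bis-hydrochloride salt in 0.5% methylcellulose. Six animals per group. Free plasma concentration taken at 8 or 24 h, given as mean with standard deviation.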

[22] = Clearance in cynomolgus monkey at 0.3 mg/kg, iv by LC-MS/MS analysis; type: ADME, organism-based, Macaca fascicularis; settings: in vivo; outline: as §7
[23] = Free plasma concentration in NSG mouse xenografted with human H460 cells at 250 mg/kg, po administered as single dose via gavage measured after 8 hrs by LC-MS analysis; type: ADME, organism-based; settings: in vivo
[24] = Cmax in cynomolgus monkey at 3 mg/kg, po administered via gavage by LC-MS/MS analysis; type: ADME, organism-based, Macaca fascicularis; parameters: route oral, dose 3 mg/kg; settings: in vivo; outline: as §6
[25] = Free plasma concentration in NSG mouse xenografted with human H460 cells at 10 mg/kg, po administered as single dose via gavage measured after 8 hrs by LC-MS analysis; type: ADME, organism-based; settings: in vivo
[26] = Volume of distribution at steady state in cynomolgus monkey at 0.3 mg/kg, iv by LC-MS/MS analysis; type: ADME, organism-based, Macaca fascicularis; settings: in vivo, read-out: Vdss; outline: as §7
[27] = Volume of distribution at steady state in CD-1 mouse at 3 mg/kg, iv by LC-MS/MS analysis; type: ADME, organism-based; settings: in vivo, read-out: Vdss; outline: as §7
[28] = Free plasma concentration in NSG mouse xenografted with human H460 cells at 250 mg/kg, po administered as single dose via gavage measured after 24 hrs by LC-MS analysis; type: ADME, organism-based; settings: in vivo
[29] = Half life in cynomolgus monkey at 0.3 mg/kg, iv by LC-MS/MS analysis; type: ADME, organism-based, Macaca fascicularis; settings: in vivo; outline: as §7
[30] = AUClast in CD-1 mouse at 10 mg/kg, po administered via gavage by LC-MS/MS analysis; type: ADME, organism-based; parameters: time 0 - last, route oral, dose 10 mg/kg; settings: in vivo; outline: as §5
[31] = Clearance in Beagle dog at 0.3 mg/kg, iv by LC-MS/MS analysis; type: ADME, organism-based, Canis lupus familiaris; settings: in vivo; outline: as §7
[32] = Oral bioavailability in Sprague-Dawley rat at 2 mg/kg administered via gavage by LC-MS/MS analysis; type: ADME, organism-based; settings: in vivo
[33] = Cmax in Sprague-Dawley rat at 2 mg/kg, po administered via gavage by LC-MS/MS analysis; type: ADME, organism-based; parameters: route oral, dose 2 mg/kg; settings: in vivo
[34] = AUClast in Sprague-Dawley rat at 2 mg/kg, po administered via gavage by LC-MS/MS analysis; type: ADME, organism-based; parameters: route oral, time 0 - last, dose 2 mg/kg; settings: in vivo
[35] = Intrinsic clearance in mouse liver microsomes assessed per kg protein at 1 uM measured up to 45 mins in presence of NADPH by LC-MS/MS analysis; type: ADME, Microsome; settings: 0.75 h
[36] = human, microsomes, 0.75 h, 1 µM
[37] = Intrinsic clearance in monkey liver microsomes assessed per kg protein at 1 uM measured up to 45 mins in presence of NADPH by LC-MS/MS analysis; type: ADME, Macaca mulatta, Microsome; settings: rhesus monkey, 0.75 h
[38] = Intrinsic clearance in mouse hepatocytes […] at 2 uM measured after 15 to 120 mins by LC-MS analysis; type: ADME, cell-based, Hepatocyte; settings: time 15-120 min
[39] = Intrinsic clearance in monkey hepatocytes […] at 2 uM measured after 15 to 120 mins by LC-MS analysis; type: ADME, cell-based, Macaca mulatta, Hepatocyte; settings: rhesus monkey, time 15-120 min

Compound	AUClast [1]	t1/2 [2]	F [3]	F [4]	AUClast [5]	Cmax [6]	Vdss [7]	Vdss [8]	Cmax [9]	t1/2 [10]	permeability [11]	CLint [12]	permeability [13]	also measured
CNC(=O)c1cn(C[C@H](F)CCc2ccc(NC(=O)Cc3cc(OC4CC(F)(F)C4)ccn3)nn2)nn1.Cl	10 µM·h	2.3 h	34%	48%	16 µM·h	2.7 µM	0.2 L/kg	0.5 L/kg	5.8 µM	1.2 h	–	–	–	–
CNC(=O)c1cn(C[C@H](F)CCc2ccc(NC(=O)Cc3cc(OC4CC(F)(F)C4)ccn3)nn2)nn1	–	–	–	–	–	–	–	–	–	–	20 10^-6 cm/s	4 mL/min/kg	1.8 10^-6 cm/s	–
CNC(=O)c1cn(CCCCc2ccc(NC(=O)Cc3cc(OCC(F)(F)F)ccn3)nn2)nn1	–	–	–	–	–	–	–	–	–	–	–	–	–	CLH [14]: 0.4 mL/min
CNC(=O)c1cn(C[C@H](F)CCc2ccc(NC(=O)Cc3cc(C(F)(F)F)cc(C)n3)nn2)nn1	23 µM·h	2.6 h	21%	28%	24 µM·h	4.5 µM	0.2 L/kg	0.2 L/kg	4.4 µM	3.3 h	25 10^-6 cm/s	9 mL/min/kg	7.7 10^-6 cm/s	–
CNC(=O)c1cn(C[C@H](F)CCc2ccc(NC(=O)Cc3cc(OC4CC(F)(F)C4)cc(C)n3)nn2)nn1.Cl.Cl	250 µM·h	–	> 100%	70%	208 µM·h	31 µM	0.1 L/kg	–	32 µM	5.3 h	–	–	–	Cp(f) [15]: 0.006 µM; half-life ([2]; Beagle): 5.3 h; Cmax [16]: 19 µM; AUC(0-t) [17]: 8.7 µM·h; bioavailability [18]: 72%; half-life [19]: 1 h; F [20]: 89%; Cp(f) [21]: 0.198 µM; clearance [22]: 8 mL/min/kg; Cp(f) [23]: 0.316 µM; Cmax [24]: 6.5 µM; Cp(f) [25]: 0.029 µM; Vd ([8]; Beagle, read-out: Vdss): 0.18 L/kg; Vd [26]: 0.31 L/kg; Vd [27]: 0.27 L/kg; Cp(f) [28]: 0.316 µM; half-life [29]: 0.9 h; AUClast [30]: 67 µM·h; clearance [31]: 0.59 mL/min/kg
CNC(=O)c1cn(C[C@H](F)CCc2ccc(NC(=O)Cc3cc(-c4cccc(OC(F)(F)F)c4)ccn3)nn2)nn1.Cl	2.5 µM·h	2.5 h	8%	–	–	0.58 µM	1 L/kg	0.5 L/kg	–	2.7 h	–	–	–	F [32]: 19%; Cmax [33]: 0.35 µM; AUClast [34]: 1.2 µM·h
CNC(=O)c1cn(C[C@H](F)CCc2ccc(NC(=O)Cc3cc(OC4CC(F)(F)C4)cc(C)n3)nn2)nn1 [IPN-60090]	–	–	–	–	–	–	–	–	–	–	25 10^-6 cm/s	7 mL/min/kg	5.2 10^-6 cm/s	CLint [35]: 55 mL/min/kg; CLH [36]: <= 0.7 ml/min; CLint [37]: 21 mL/min/kg; CLint [38]: 16 mL/min/kg; CLint [39]: 12 mL/min/kg
